One experiment concerns MCF7. Description: Anticancer activity against estrogen-positive human MCF7 cells after 18 hrs by MTT assay. Format: functional, cell-based. The note with it: MCF7, 18 h. The method, boiled down: (§1)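 MTT assay: 1 × 10⁴ cells/well seeded in DMEM with 10% FBS and held 24 h at 37 °C in a CO₂ incubator. Compounds were diluted in culture medium and added alongside a vehicle control. After 18 h of exposure, MTT (5 mg/mL stock) was added and plates were incubated a further 4 h.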
A general note: Tetrazolium dyes change colour on reduction, which living cells bring about.

A further experiment relates to MDA-MB-231. Description: Anticancer activity against estrogen-receptor-negative human MDA-MB-231 cells after 18 hrs by MTT assay. Format: functional, cell-based. The note with it: MDA-MB-231, 18 h. The essentials: as §1
Another experiment relates to HEK293. The experiment in a line: Cytotoxicity against HEK293 cells after 18 hrs by MTT assay. It is filed as cell-based. The note with it: Homo sapiens, HEK293, 18 h. The essentials: as §1
A further experiment concerns A2780 ADR. Description: Reversal of P-gp-mediated multidrug resistance in human 2780AD cells assessed as vincristine accumulation. It is filed as cell-based.
In a further experiment the test system is Rattus norvegicus. Description: Antitumor activity against DMBA-induced mammary tumor in Sprague-Dawley rat assessed as tumor regression at 10 mg/kg, po administered for 30 days. It is filed as functional, organism-based. On the set-up: dose 10 mg/kg.

Active and inactive are the calls of the source. No cut-off for these calls is given here.

For `C=C1[C@H]2C[C@@H]3C[C@H](OC(C)=O)C(C)=C([C@@H](OC(C)=O)[C@H](OC(C)=O)[C@]2(C)[C@@H](OC(C)=O)C[C@@H]1O)C3(C)C`, the IC50 in the experiment on MCF7, in the experiment on MDA-MB-231 and in the experiment with HEK293 was over 50 µM in each case.
In the case of `C=C1[C@@H](OC(=O)CCc2cccnc2)C[C@H](OC(C)=O)[C@]2(C)[C@@H]1C[C@@H]1C[C@H](OC(C)=O)C(C)=C([C@@H](OC(C)=O)[C@@H]2OC(C)=O)C1(C)C`, the IC50 (usually the concentration at which inhibition is half-maximal) in the experiment with MCF7 was 39 µM; with MDA-MB-231 it was over 50 µM; in the experiment with HEK293, over 50 µM.
Take `C=C1[C@@H](OC(=O)/C=C/c2cccnc2)C[C@H](OC(C)=O)[C@]2(C)[C@@H]1C[C@@H]1C[C@H](OC(C)=O)C(C)=C([C@@H](OC(C)=O)[C@@H]2OC(C)=O)C1(C)C`: the IC50 in the experiment on MCF7 is 34 µM; with MDA-MB-231 it was over 50 µM; in the experiment on HEK293, over 50 µM.
As to `CC(=O)O[C@H]1C(=O)[C@@]2(C)[C@H]([C@H](OC(=O)c3ccccc3)[C@]3(O)C[C@H](OC(=O)[C@H](O)[C@@H](NC(=O)c4ccccc4)c4ccccc4)C(C)=C1C3(C)C)[C@]1(OC(C)=O)CO[C@@H]1C[C@@H]2O` [PACLITAXEL], the IC50 in the experiment with HEK293 is 43 µM.
As to `C=C1[C@@H](OC(=O)c2cccnc2)C[C@H](OC(C)=O)[C@]2(C)[C@@H]1C[C@@H]1C[C@H](OC(C)=O)C(C)=C([C@@H](OC(C)=O)[C@@H]2OC(C)=O)C1(C)C`, the IC50 with MCF7, with MDA-MB-231 and in the experiment with HEK293 was over 50 µM each time.
Regarding `C=C1[C@@H](OC(=O)CCc2ccccc2)C[C@H](OC(C)=O)[C@]2(C)[C@@H]1C[C@@H]1C[C@H](OC(C)=O)C(C)=C([C@@H](OC(C)=O)[C@@H]2OC(C)=O)C1(C)C`, the IC50 with MCF7 is 15 µM; in the experiment with MDA-MB-231, 20 µM; in the experiment with HEK293 it was 10 µM.
Consider `COc1ccc(CCN(C)CCCC(C#N)(c2ccc(OC)c(OC)c2)C(C)C)cc1OC` (stereo not given), for which the Activity with A2780 ADR came out at 254%.
`C=C1[C@@H](OC(=O)Cc2ccccn2)C[C@H](OC(C)=O)[C@]2(C)[C@@H]1C[C@@H]1C[C@H](OC(C)=O)C(C)=C([C@@H](OC(C)=O)[C@@H]2OC(C)=O)C1(C)C`: the figures for the IC50 in the experiment with MCF7, with MDA-MB-231 and with HEK293 were 28 µM, over 50 µM and over 50 µM, respectively.
In the case of `CC/C(=C(\c1ccccc1)c1ccc(OCCN(C)C)cc1)c1ccccc1` [TAMOXIFEN], the IC50 worked out at 12 µM with MCF7 and 24 µM with MDA-MB-231.
In the case of `C=C1[C@@H](OC(=O)/C=C/c2ccccc2)C[C@H](OC(C)=O)[C@]2(C)[C@@H]1C[C@@H]1C[C@H](OC(C)=O)C(C)=C([C@@H](OC(C)=O)[C@@H]2OC(C)=O)C1(C)C`, the values for the IC50 in the experiment with MCF7, with MDA-MB-231 and with HEK293 were 20 µM, 10 µM and over 50 µM, respectively. The outcome in the experiment with Rattus norvegicus was Active. Moreover, the Activity with A2780 ADR was found to be 266%.
In the case of `C=C1[C@@H](OC(=O)[C@@H](O)[C@H](O)c2ccccc2)C[C@H](OC(C)=O)[C@]2(C)[C@@H]1C[C@@H]1C[C@H](OC(C)=O)C(C)=C([C@@H](OC(C)=O)[C@@H]2OC(C)=O)C1(C)C`, the IC50 in the experiment on MCF7 was over 50 µM; with MDA-MB-231 it was 13 µM; in the experiment on HEK293 it was over 50 µM.

For the origin of these results see ChEMBL document CHEMBL1154045, “In vitro and in vivo anticancer activity of 2-deacetoxytaxinine J and synthesis of novel taxoids and their in vitro anticancer activity” (Eur J Med Chem, 2009).
